Screens: PubChem, Sanford-Burnham Center for Chemical Genomics
The list is not random: actives were taken first. Their share in the collection is about 2.3%.
DNMT1 inh: human DNMT1 methyltransferase inhibitors, primary screen, biochemical, molecular beacon, fluorescence, HinP1I cleavage, uHTS; inhibition (reported as % activation of signal), % at 10 µM; DNA (cytosine-5)-methyltransferase 1 (Homo sapiens), P26358; hit rate 0.83% among 360,000; AID 588458, 2011; in the data active = inhibition above about 50%
STEP block: STEP phosphatase inhibitors, primary screen, biochemical, fluorescence intensity, uHTS. inhibition, % at 20 µM. hit rate 0.25% among 360,000. Tyrosine-protein phosphatase non-receptor type 5 (Homo sapiens), P54829. recombinant STEP, OMFP fluorogenic substrate;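 active = inhibition at 20 µM, scaled per plate between control wells, above about 37%, limit read from the data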;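 also: 0% = DMSO with enzyme and substrate and 100% = substrate only without enzyme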
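Assay system: isolated STEP enzyme. Buffer or medium: pH 6.0 Bis-Tris with DTT and Tween 20. Also added: fluorogenic phosphatase substrate OMFP at 25 µM final. Dosing: 20 µM, 1% DMSO. Timing: 20 min reaction, room temperature, in the dark. Measured by: fluorescence intensity, excitation 480 nm, emission 540 nm. Evaluation: normalized % inhibition.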
Rpn11 inh: Rpn11 (PSMD14) deubiquitinase inhibitors, primary screen, biochemical, fluorescence polarization, uHTS; 26S proteasome non-ATPase regulatory subunit 14 (Homo sapiens), O00487; human 26S proteasome, Ub4-pepOG fluorescence polarization; 20S core pre-blocked with epoxomicin; inhibition, % at 20 µM; hit rate 0.59% among 360,000; AID 588493, 2011;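 active = inhibition at 20 µM, scaled to each plate's controls, above about 33%, limit read from the data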
Target sequence (O00487 whole entry, looked up): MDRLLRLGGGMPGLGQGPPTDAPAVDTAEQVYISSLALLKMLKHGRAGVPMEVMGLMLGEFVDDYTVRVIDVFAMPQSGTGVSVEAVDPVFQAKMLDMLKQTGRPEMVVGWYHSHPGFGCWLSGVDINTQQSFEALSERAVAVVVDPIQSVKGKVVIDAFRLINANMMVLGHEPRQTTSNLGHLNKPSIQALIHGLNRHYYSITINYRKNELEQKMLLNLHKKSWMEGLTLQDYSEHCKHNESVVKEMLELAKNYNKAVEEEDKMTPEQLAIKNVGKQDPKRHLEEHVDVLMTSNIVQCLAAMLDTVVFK
LMPTP block: LMPTP phosphatase inhibitors, primary screen, biochemical, fluorescence intensity, uHTS. inhibition, % at 20 µM. AID 651560, 2012. hit rate 0.22% among 360,000. recombinant LMPTP-A, OMFP fluorogenic substrate;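 active = compounds that cut the enzyme signal by at least half of the control window in the single-dose screen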;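 also: plate controls were DMSO wells with enzyme plus substrate for no effect and substrate without enzyme for full effect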
Target sequence (P24666 whole entry, looked up): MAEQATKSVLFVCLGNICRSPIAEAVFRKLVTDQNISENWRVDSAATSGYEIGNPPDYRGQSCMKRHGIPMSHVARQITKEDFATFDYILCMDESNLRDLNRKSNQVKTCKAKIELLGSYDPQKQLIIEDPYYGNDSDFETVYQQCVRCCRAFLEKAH
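Test system: LMPTP-A phosphatase enzyme. Amount: LMPTP-A at 0.625 nM final in the reaction. Reagent: OMFP substrate, 400 µM final. Times: 50 min at room temperature. Signal: endpoint fluorescence intensity from OMFP dephosphorylation. Read-out basis: % inhibition. Benchmarks: no-enzyme and uninhibited controls.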
SUMO1-SIM PPI: modulators of SUMO1 protein-protein interactions, primary screen, biochemical, uHTS; SUMO1 binding to a labelled peptide, TR-FRET, 1 h; inhibition, % at 20 µM; hit rate 0.33% among 360,000; AID 602429, 2012; in the data active = inhibition above about 37%
Scp1 inh: Scp-1 phosphatase inhibitors, primary screen, biochemical, colorimetric, uHTS | hit rate 0.88% among 340,000 | Recombinant Scp1, phosphopeptide, malachite green phosphate absorbance | inhibition, % at 20 µM | AID 493091, 2011 | Carboxy-terminal domain RNA polymerase II polypeptide A small phosphatase 1 (Homo …;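 active = inhibition above about 50% at 20 µM, limit read from the data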;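 also: plate controls were DMSO wells with enzyme for no effect and wells lacking enzyme for full effect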
Target sequence (Q9GZU7 76-261 limits assumed): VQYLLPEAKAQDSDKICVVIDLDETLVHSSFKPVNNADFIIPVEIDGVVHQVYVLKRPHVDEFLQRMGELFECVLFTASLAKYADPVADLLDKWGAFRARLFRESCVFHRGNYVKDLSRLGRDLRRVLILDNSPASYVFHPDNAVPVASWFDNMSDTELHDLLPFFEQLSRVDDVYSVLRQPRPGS
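Incubation: 45 min enzyme reaction at room temperature / System: truncated SCP-1 phosphatase (76-261aa) / Reagent: Phospho 17-mer peptide substrate / Buffer or medium: Acidic Tris acetate buffer with magnesium and detergent / Signal: absorbance at 630 nm / Doses: one concentration, 20 µM, with 1.0% DMSO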
Rpn11 confirm: Rpn11 (PSMD14) deubiquitinase inhibitors, confirmation, biochemical, fluorescence polarization, single concentration | shares compounds with Rpn11 inh | purified human 26S proteasome, Ub4-pepOG fluorescence polarization; proteasome pretreated with epoxomicin | inhibition, % at 20 µM | hit rate 29% among 1,900 | AID 602318, 2012
MMP-2 counter: MMP-2 enzyme inhibition, confirmation, counter-screen for RPN11 inhibitor project, biochemical, fluorescence, single concentration. shares compounds with Rpn11 inh. recombinant MMP-2, FRET peptide cleavage fluorescence. inhibition, % at 20 µM. hit rate 4% among 1,900. AID 602330, 2012;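 also: human MMP-2 activated beforehand with APMA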
Thrombin inh: bovine thrombin protease inhibition, confirmation, counter-screen for Rpn11 inhibitor project, biochemical, fluorescence polarization, single concentration; shares compounds with Rpn11 inh; bovine thrombin cleavage of Ub4-pepOG; inhibition, % at 20 µM; hit rate 13% among 1,900;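 active = mean inhibition at least 40% at 20 µM, or signal 3 deviations below plate average, so some actives read negative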;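 also: plate controls were thrombin with DMSO for no effect and buffer wells lacking thrombin for full effect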
An asterisk follows results filed as active. Rule as the data show it, unless noted: active = inhibition above about 40%; inactive = the rest.

How did C=CC1=C2C=C(C3CC3)N(C3CC3)C=C2C(=O)C(C)(OC(=O)c2ccco2)C1=O (centres undefined) do in these assays?
DNMT1 inh: -2; STEP block: -1; Rpn11 inh: -7; LMPTP block: 2; SUMO1-SIM PPI: -4; Scp1 inh: -3

What do the screens show for `CCOC(=O)Cc1csc(NC(=O)c2sc3nc4c(C)cc(C)cc4cc3c2N)n1`?
DNMT1 inh: -23; STEP block: -1; Rpn11 inh: 48*; LMPTP block: 0; SUMO1-SIM PPI: 10; Scp1 inh: 0; Rpn11 confirm: 24; MMP-2 counter: -17; Thrombin inh: -2

What do the screens show for `COc1ccc(Cn2cc(CN3CC(N4CCN(C5CCN(C)CC5)CC4)CS3(=O)=O)nn2)cc1` (centres undefined)?
LMPTP block: -6; SUMO1-SIM PPI: -19

What do the screens show for `CCn1c(=O)c2cc(S(=O)(=O)NC3CCCCC3)ccc2n(CC)c1=O`?
DNMT1 inh: 7; STEP block: -1; Rpn11 inh: -7; LMPTP block: 0; SUMO1-SIM PPI: 6; Scp1 inh: -11

How did CC(=O)Nc1ccc(C(=O)N/N=C/c2cccnc2)cc1 do in these assays?
DNMT1 inh: 2; STEP block: -3; Rpn11 inh: 6; LMPTP block: -2; SUMO1-SIM PPI: -4; Scp1 inh: 6

How did Cc1cc(C)n(CC(O)Cn2c3ccc(Br)cc3c3cc(Br)ccc32)c(=O)n1 (centres undefined) do in these assays?
DNMT1 inh: -23; STEP block: -2; Rpn11 inh: 18; LMPTP block: 3; SUMO1-SIM PPI: -1; Scp1 inh: 3

What do the screens show for `CCC(=O)N(Cc1ccco1)c1nc(C(=O)Nc2ccc(Cl)cc2)c(C)s1`?
DNMT1 inh: -11; STEP block: -2; Rpn11 inh: 44*; LMPTP block: 2; SUMO1-SIM PPI: 1; Scp1 inh: -8; Rpn11 confirm: 9; MMP-2 counter: 26; Thrombin inh: 2

What do the screens show for `O=C(CN1CCCc2ccccc21)N/N=C/c1ccccc1`?
DNMT1 inh: -9; STEP block: 0; Rpn11 inh: 66*; LMPTP block: 1; SUMO1-SIM PPI: -2; Scp1 inh: -2; Rpn11 confirm: 10; MMP-2 counter: -13; Thrombin inh: -5

Results for Cc1ccc(S(=O)(=O)N2[C@@H](c3ccc(C(C)(C)C)cc3)C(C(=O)O)=CC[C@H]2c2cccc(Cl)c2)cc1 ?
DNMT1 inh: 28; STEP block: 1; Rpn11 inh: 21; LMPTP block: 3; SUMO1-SIM PPI: 32; Scp1 inh: -12

What do the screens show for `Cc1noc(C)c1COc1ccc(C(=O)OCC(=O)N2CC(=O)Nc3ccccc32)cc1`?
DNMT1 inh: 3; STEP block: -5; Rpn11 inh: -9; LMPTP block: 0; SUMO1-SIM PPI: 1; Scp1 inh: 0

What do the screens show for `Nc1c(-c2ccccc2)nc(Cl)nc1-c1ccccc1`?
DNMT1 inh: 0; STEP block: 0; Rpn11 inh: 6; LMPTP block: 0; SUMO1-SIM PPI: -9; Scp1 inh: -1

How did O=c1[nH]c(Cc2ccccc2)nc2scc(-c3ccccc3)c12 do in these assays?
DNMT1 inh: 4; STEP block: -4; Rpn11 inh: 1; LMPTP block: -3; SUMO1-SIM PPI: 0; Scp1 inh: -2

Results for CC(C)(C)[C@H](NC(=O)c1ccc(N)c(Cl)c1)C(=O)N1CCC[C@H]1C(=O)N[C@H](C#N)CC(=O)O ?
DNMT1 inh: 1; STEP block: 3; Rpn11 inh: 0; LMPTP block: 0; SUMO1-SIM PPI: -1

How did CCOc1cc(/C=C2\SC(=S)N(NC(=O)c3cccnc3)C2=O)ccc1O do in these assays?
DNMT1 inh: -2; STEP block: -2; Rpn11 inh: 78*; LMPTP block: 0; SUMO1-SIM PPI: -7; Scp1 inh: -3; Rpn11 confirm: 83*; MMP-2 counter: -1; Thrombin inh: 62*

How did CC(=O)Oc1ccc(C#C/C=C2\c3ccccc3C(=O)N2c2ccccc2)cc1 do in these assays?
DNMT1 inh: -12; STEP block: -4; Rpn11 inh: 72*; LMPTP block: 5; SUMO1-SIM PPI: -4; Scp1 inh: 22; Rpn11 confirm: 51*; MMP-2 counter: -1; Thrombin inh: -87

What do the screens show for `CN(CCO)c1ccc(C=NNc2ccc([N+](=O)[O-])cc2S(=O)(=O)Nc2ccccc2C(=O)O)cc1`?
DNMT1 inh: -32; STEP block: 2; Rpn11 inh: 90*; LMPTP block: 7; SUMO1-SIM PPI: 9; Scp1 inh: 16; Rpn11 confirm: 73*; MMP-2 counter: -15; Thrombin inh: 40

How did O=c1cc(-c2ccc(O)cc2)oc2c1ccc1ccccc12 do in these assays?
DNMT1 inh: 33; STEP block: 22; Rpn11 inh: 45*; LMPTP block: 54*; SUMO1-SIM PPI: 90*; Scp1 inh: 15; Rpn11 confirm: 64*; MMP-2 counter: -26; Thrombin inh: -13

Results for COc1cc(/C=C(\C#N)c2nc(-c3cc4ccccc4oc3=O)cs2)ccc1O ?
DNMT1 inh: 21; STEP block: -2; Rpn11 inh: 72*; LMPTP block: 4; SUMO1-SIM PPI: 7; Scp1 inh: -1; Rpn11 confirm: 19; MMP-2 counter: 36; Thrombin inh: -40

Results for C#CCOCCOCCOCCNc1nc(N2CCN(C(=O)[C@H](Cc3cc4ccccc4[nH]3)n3cc([C@@H](N)CC(C)C)nn3)CC2)nc(N2CCN(C(=O)[C@H](Cc3cc4ccccc4[nH]3)n3cc([C@@H](N)CC(C)C)nn3)CC2)n1 ?
DNMT1 inh: -23; STEP block: 2; Rpn11 inh: 68*; LMPTP block: 7; SUMO1-SIM PPI: -12; Scp1 inh: 33; Rpn11 confirm: 33; MMP-2 counter: 1; Thrombin inh: -5
